Measured values pooled from the literature.
Lines come from different studies, so protocols differ.
Target: Serine/threonine-protein kinase haspin (HASPIN, Homo sapiens, UniProt Q8TF76)
Residues used in one study (Q8TF76 1-798): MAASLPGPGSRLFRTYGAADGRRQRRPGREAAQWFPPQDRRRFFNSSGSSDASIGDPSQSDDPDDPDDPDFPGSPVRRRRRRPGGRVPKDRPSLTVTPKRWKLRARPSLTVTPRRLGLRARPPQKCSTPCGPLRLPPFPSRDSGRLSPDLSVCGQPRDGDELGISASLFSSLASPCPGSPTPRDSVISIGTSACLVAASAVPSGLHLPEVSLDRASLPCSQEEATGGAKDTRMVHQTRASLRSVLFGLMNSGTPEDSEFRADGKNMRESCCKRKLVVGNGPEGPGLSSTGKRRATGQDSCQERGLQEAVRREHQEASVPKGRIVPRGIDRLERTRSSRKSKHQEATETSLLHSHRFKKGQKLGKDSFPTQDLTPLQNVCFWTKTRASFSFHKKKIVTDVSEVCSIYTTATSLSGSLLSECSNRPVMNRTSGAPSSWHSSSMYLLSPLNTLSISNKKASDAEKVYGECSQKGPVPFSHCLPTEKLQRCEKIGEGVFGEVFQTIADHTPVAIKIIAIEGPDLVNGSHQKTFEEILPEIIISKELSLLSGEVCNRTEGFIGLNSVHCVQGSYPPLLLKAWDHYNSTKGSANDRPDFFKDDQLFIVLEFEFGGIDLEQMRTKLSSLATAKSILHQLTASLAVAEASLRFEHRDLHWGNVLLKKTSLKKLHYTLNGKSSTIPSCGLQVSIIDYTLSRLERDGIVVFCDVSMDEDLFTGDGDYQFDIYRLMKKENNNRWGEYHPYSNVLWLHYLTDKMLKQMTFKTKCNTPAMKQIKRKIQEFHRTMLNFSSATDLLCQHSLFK

Compound | read-out | technique | concentration | remaining binding
C[C@@H]1CCN(c2nccc(-c3cnn4ncccc34)n2)C1 | binding | – | 1 µM | 2%
Cc1cnc(Nc2ccc(C(=O)N3CCC(N4CCCC4)CC3)cc2)nc1-c1cc2ccccc2s1 | binding | competition with immobilised ligand | 1 µM | 83%
CSc1cccnc1N1CCN(Cc2nc3ccccc3[nH]2)CC1 | cell-free assay | competition with immobilised ligand | 1 µM | 100%
O=C(c1ccc(Nc2ncc(Cl)c(-c3ccc(Cl)s3)n2)cc1)N1CCC(N2CCCC2)CC1 | binding | competition with immobilised ligand | 1 µM | 39%
O=C1NC(c2ccccn2)Sc2ccccc21 (stereo not shown) | cell-free assay | competition with immobilised ligand | 1 µM | 100%
O=C(NCC1CCOCC1)c1n[nH]cc1NC(=O)c1c(F)cccc1F | binding | competition with immobilised ligand | 1 µM | 88%
FC(F)(F)Oc1cccc(-c2cnc3ccc(-c4ccncc4)nn23)c1 | binding | competition with immobilised ligand | 5 µM | 4.6%
CCN1CCN(Cc2ccc(C(=O)Nc3ccc(C)c(Oc4ccc5c(c4)CC(=O)N5)c3)cc2C(F)(F)F)CC1 | binding | competition with immobilised ligand | 1 µM | 100%
N[C@H]1CCN(c2nccc(-c3cnn4ncccc34)n2)C1 | binding | – | 1 µM | 0.4%
O=C(c1ccc(Nc2nccc(-c3cc4ccccc4s3)n2)cc1)N1CCC(N2CCCC2)CC1 | binding | competition with immobilised ligand | 1 µM | 64%
c1cnn2ncc(-c3ccnc(N4CCC45COC5)n3)c2c1 | binding | – | 1 µM | 0.6%
Cn1nc(C(F)(F)F)cc1-c1cnc(N2CCc3cc(S(=O)(=O)Nc4c(F)cc(Cl)cc4F)cc(N4CCCC4=O)c32)nc1 | cell-free assay | competition with immobilised ligand | 1 µM | 68%
CN(c1nccc(-c2cnn3ncccc23)n1)C1CC1 | binding | – | 1 µM | 18%
O=C(Nc1cnc(Oc2ccc(F)cc2)nc1)N1CCc2ncccc2[C@@H]1c1ccc(F)cc1 | cell-free assay | competition with immobilised ligand | 1 µM | 93%
c1cncc(-c2cccc(Nc3nccc(NC4CCCCC4)n3)c2)c1 | binding | competition with immobilised ligand | 10 µM | 23%
CC1CCCN1c1nccc(-c2cnn3ncccc23)n1 (stereo not shown) | binding | – | 1 µM | 21%
Nc1ncc2c(n1)-c1c([nH]c3ccc(C#CC4CC4)cc13)CCCC2 | binding | competition with immobilised ligand | 1 µM | 100%
C[C@@H](c1ccc(-n2cnc3c(N)ncnc32)cc1)N1CCc2nn(C)c(Cc3ccccc3)c2C1=O | binding | competition with immobilised ligand | 0.1 µM | 79%
CS(=O)(=O)N1CCCC(NC(=O)[C@H](CCC2CCCCC2)NC(=O)c2ccc(CNc3ncnc4c3nnn4-c3ccccc3)cc2)C1 (stereo partly shown) | cell-free assay | competition with immobilised ligand | 0.1 µM | 100%
COc1cnc(Nc2cccc(S(N)(=O)=O)c2)nc1N1CCN(c2ccccc2)CC1 | binding | competition with immobilised ligand | 1 µM | 82%
CCS(=O)(=O)c1cc2cc(C[C@@](O)(CC(C)(C)c3ccc(F)cc3C(N)=O)C(F)(F)F)[nH]c2cn1 | cell-free assay | competition with immobilised ligand | 1 µM | 80%
CN(C)c1nccc(-c2cnc3ncccn23)n1 | binding | – | 1 µM | 2.8%
